Data set [1] concerns the target T1, cAMP and cAMP-inhibited cGMP 3',5'-cyclic phosphodiesterase 10A (Homo sapiens, UniProt Q9Y233). As to the kind of experiment: Inhibition of Ca2+/calmodulin-induced recombinant human full length N-terminal GST-tagged PDE10A1 expressed in baculovirus infected Sf9 cells using cAMP as substrate pretreated for 10 mins followed by substrate addition and measured after 40 mins by kinase-Glo luminescence assay. Background: Kinase-Glo reads ATP consumption through a luciferase reaction.

The nature of data set [2]: Intrinsic clearance in rat liver microsomes in presence of NADP/G6P/G6P dehydrogenase/MgCl2 by LC/MS analysis. It counts as ADME, microsome. The following applies: read-out: CLH. In short, it runs like this: (§1)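 Phase-1 liver microsomal stability assay for the named species, with intrinsic clearance reported in µl x min^-1 x mg^-1.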
(In general: Liver microsomes are vesicles of endoplasmic reticulum, rich in cytochrome P450 enzymes.)

In data set [3] the target is High affinity cGMP-specific 3',5'-cyclic phosphodiesterase 9A (Homo sapiens, UniProt O76083). As to the kind of experiment: Inhibition of Ca2+/calmodulin-induced recombinant human full length N-terminal GST-tagged PDE9A2 expressed in baculovirus infected Sf9 cells using cGMP as substrate pretreated for 10 mins followed by substrate addition and measured after 60 mins by kinase-Glo luminescence assay. The method in brief:
(§2)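 Selectivity screen run as a PDE-Glo enzymatic-activity luminescence assay, with IC50 values determined against each counter-screen PDE isoform.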

Data set [4] deals with Dual specificity calcium/calmodulin-dependent 3',5'-cyclic nucleotide phosphodiesterase 1C (Homo sapiens, UniProt Q14123). Kind of data set: Inhibition of Ca2+/calmodulin-induced full-length recombinant human N-terminal GST-tagged PDE1C expressed in baculovirus infected Sf9 insect cells using cAMP as substrate pretreated for 10 mins followed by substrate addition and measured after 30 mins by kinase-Glo luminescence assay. In short, it runs like this: as §2
Sequence of Dual specificity calcium/calmodulin-dependent 3',5'-cyclic nucleotide phosphodiesterase 1C (Q14123 whole entry): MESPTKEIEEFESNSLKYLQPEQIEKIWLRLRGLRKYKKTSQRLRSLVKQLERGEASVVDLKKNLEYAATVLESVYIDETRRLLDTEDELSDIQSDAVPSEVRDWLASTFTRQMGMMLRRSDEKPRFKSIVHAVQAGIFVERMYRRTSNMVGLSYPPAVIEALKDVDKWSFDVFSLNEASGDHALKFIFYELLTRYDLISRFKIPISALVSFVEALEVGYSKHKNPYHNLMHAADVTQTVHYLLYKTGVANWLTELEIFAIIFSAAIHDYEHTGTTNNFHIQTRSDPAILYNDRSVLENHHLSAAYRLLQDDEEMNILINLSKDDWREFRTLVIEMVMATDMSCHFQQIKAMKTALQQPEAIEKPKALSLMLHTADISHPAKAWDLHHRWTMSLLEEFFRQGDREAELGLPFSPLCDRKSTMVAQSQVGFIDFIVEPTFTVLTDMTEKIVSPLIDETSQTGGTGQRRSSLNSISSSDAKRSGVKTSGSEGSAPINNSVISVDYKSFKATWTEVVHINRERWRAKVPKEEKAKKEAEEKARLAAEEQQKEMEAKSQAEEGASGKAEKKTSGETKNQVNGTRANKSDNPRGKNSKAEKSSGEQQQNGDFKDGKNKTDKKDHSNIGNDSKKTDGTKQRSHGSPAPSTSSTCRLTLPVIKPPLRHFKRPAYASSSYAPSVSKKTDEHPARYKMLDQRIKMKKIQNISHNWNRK

A short description of data set [5]: Intrinsic clearance in human liver microsomes in presence of NADP/G6P/G6P dehydrogenase/MgCl2 by LC/MS analysis. Type of data set: ADME, microsome. Conditions: read-out: CLH; call rule not given here. In short, it runs like this: as §1
Data set [6] is described as follows: Intrinsic clearance in rat liver microsomes. It counts as ADME, microsome.
Data set [7] deals with T1, cAMP and cAMP-inhibited cGMP 3',5'-cyclic phosphodiesterase 10A. Kind of data set: Inhibition of PDE10 (unknown origin).

T1 sequence (Q9Y233 whole entry): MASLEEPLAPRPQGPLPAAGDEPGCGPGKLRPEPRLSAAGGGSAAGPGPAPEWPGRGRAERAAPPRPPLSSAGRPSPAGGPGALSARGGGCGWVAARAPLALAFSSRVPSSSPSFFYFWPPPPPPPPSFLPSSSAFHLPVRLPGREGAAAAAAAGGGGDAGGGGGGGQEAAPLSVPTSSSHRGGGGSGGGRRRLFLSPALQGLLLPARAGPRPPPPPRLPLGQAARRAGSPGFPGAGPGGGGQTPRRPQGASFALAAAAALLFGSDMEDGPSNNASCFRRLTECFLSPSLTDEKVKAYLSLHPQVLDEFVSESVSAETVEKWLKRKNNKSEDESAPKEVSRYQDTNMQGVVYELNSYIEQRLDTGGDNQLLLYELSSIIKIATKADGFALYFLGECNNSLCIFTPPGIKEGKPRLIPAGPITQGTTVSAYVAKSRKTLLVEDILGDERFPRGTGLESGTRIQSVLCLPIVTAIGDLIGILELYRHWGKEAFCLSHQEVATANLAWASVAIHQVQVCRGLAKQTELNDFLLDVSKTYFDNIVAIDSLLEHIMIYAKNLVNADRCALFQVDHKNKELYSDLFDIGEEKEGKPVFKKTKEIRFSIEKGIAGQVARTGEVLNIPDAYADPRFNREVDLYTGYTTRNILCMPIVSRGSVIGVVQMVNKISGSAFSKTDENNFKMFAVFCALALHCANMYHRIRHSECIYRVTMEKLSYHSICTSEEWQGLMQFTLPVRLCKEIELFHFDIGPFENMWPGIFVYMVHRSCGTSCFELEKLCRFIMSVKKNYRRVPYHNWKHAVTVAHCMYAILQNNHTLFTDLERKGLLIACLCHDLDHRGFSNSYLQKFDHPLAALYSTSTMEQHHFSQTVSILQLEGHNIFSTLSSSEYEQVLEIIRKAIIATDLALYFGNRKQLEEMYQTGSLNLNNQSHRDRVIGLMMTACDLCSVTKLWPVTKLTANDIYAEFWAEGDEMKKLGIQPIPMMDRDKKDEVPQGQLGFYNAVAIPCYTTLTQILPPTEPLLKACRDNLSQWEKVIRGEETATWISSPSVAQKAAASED
Sequence of High affinity cGMP-specific 3',5'-cyclic phosphodiesterase 9A (O76083 whole entry, canonical isoform): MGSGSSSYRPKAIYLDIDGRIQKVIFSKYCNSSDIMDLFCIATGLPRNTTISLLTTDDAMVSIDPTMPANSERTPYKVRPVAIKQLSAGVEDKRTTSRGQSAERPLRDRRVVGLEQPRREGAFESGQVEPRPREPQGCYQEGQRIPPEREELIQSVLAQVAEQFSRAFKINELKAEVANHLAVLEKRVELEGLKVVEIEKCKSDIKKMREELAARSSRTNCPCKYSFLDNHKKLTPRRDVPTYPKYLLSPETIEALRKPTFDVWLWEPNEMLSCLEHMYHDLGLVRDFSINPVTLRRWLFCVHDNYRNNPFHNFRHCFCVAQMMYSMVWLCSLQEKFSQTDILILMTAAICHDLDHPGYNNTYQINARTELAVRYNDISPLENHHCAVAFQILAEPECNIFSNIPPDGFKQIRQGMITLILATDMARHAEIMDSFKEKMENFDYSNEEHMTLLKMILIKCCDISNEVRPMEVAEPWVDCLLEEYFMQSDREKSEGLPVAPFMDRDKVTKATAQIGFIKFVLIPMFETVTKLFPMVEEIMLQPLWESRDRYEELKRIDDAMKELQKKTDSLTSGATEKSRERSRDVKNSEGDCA

Turning to `Cc1nc(-c2ccc3nc(-c4ccccc4)[nH]c3c2)nc2ccccc12`, the IC50 – broadly, the concentration that inhibits the measured activity by half – in data set [1] (read-out: IC50) turned out to be 0.315 µM. In addition, in data set [2], the microsomal CLint was more than 450 µL/min/mg.
As for `Cc1cc(C)n2nc(-c3ccc4nc(-c5ccccc5)[nH]c4c3)nc2n1`, the IC50 in data set [3] and in data set [4] was more than 10 µM in each case.
`Cc1ncc(C)n2nc(-c3ccc4nc(-c5cccnc5)[nH]c4c3)nc12`: the IC50 in data set [3] was more than 10 µM; in data set [1] (read-out: IC50), 0.166 µM; in data set [4], more than 10 µM.
As to `Cc1ncc(C)n2nc(-c3ccc4nc(-c5cnccn5)[nH]c4c3)nc12`, in data set [1] (read-out: IC50), the IC50 was more than 1 µM.
With `Cc1ncc(C)n2nc(-c3ccc4nc(-c5ccco5)[nH]c4c3)nc12`, the IC50 in data set [3] was more than 10 µM; in data set [1] (read-out: IC50) it was 0.067 µM; in data set [4], more than 10 µM. Besides, the microsomal CLint in data set [2] is 26.3 µL/min/mg.
On to `Cc1ncc(C)n2nc(-c3ccc4nc(-c5ccc(F)cc5)[nH]c4c3)nc12`, for which the IC50 in data set [3] and in data set [4] was more than 10 µM throughout.
With `Cc1cnc(-c2nc3ccc(-c4nc5c(C)ncc(C)n5n4)cc3[nH]2)s1`, the IC50 in data set [3] was more than 10 µM; in data set [1] (read-out: IC50), 0.198 µM; in data set [4], more than 10 µM.
As for `Cc1ncc(C)n2nc(-c3ccn4cc(-c5ccc(F)cc5Cl)nc4n3)nc12`, the IC50 in data set [1] (read-out: IC50) was more than 1 µM. Besides, the microsomal CLint in data set [2] came out at 11.5 µL/min/mg.
Regarding `Cc1ncc(C)n2nc(-c3ccn4cc(-c5ccc(F)cc5)nc4n3)nc12`, the IC50 in data set [3] is more than 10 µM; in data set [1] (read-out: IC50), 0.076 µM; in data set [4] it was more than 10 µM. Besides, the microsomal CLint in data set [2] amounted to 3.1 µL/min/mg.
For the compound `Cc1ncc(C)n2nc(-c3ccc4nc(-c5ccccc5C(F)(F)F)[nH]c4c3)nc12`, in data set [1] (read-out: IC50), the IC50 is more than 1 µM.
On the same count and under the same terms, in the case of `Cc1cc(C)n2nc(-c3ccn4cc(-c5ccccn5)nc4n3)nc2n1` it was 0.28 µM.
For the compound `Cc1ncc(C)n2nc(-c3ccn4cc(-c5ccccn5)nc4n3)nc12`, the IC50 in data set [3] is more than 10 µM; in data set [1] (read-out: IC50) it was 0.115 µM; in data set [4] it was more than 10 µM.
Consider `Cc1cc(C)n2nc(-c3ccn4nc(-c5ncccn5)nc4c3)nc2n1`, for which, in data set [1] (read-out: IC50), the IC50 was more than 5 µM.
`Cc1ncc(C)n2nc(-c3ccc4nc(-c5cncs5)[nH]c4c3)nc12`: the results for the IC50 in data set [3], in data set [1] (read-out: IC50) and in data set [4] were more than 10 µM, 0.135 µM and more than 10 µM, respectively.
In the case of `Cc1ncc(C)n2nc(-c3ccn4cc(-c5cccc(Cl)c5)nc4n3)nc12`, the IC50 in data set [3] was more than 10 µM; in data set [1] (read-out: IC50), 0.107 µM; in data set [4] it was more than 10 µM. Besides, the microsomal CLint in data set [2] is 18.9 µL/min/mg.
For the compound `Cc1ncc(C)n2nc(-c3ccc4nc(-c5ccc(Cl)s5)[nH]c4c3)nc12`, the IC50 was more than 10 µM in data set [3], 0.161 µM in data set [1] (read-out: IC50) and more than 10 µM in data set [4].
With `Cc1ncc(C)n2nc(-c3ccc4nc(-c5nccn5C)[nH]c4c3)nc12`, the IC50 in data set [1] (read-out: IC50) was found to be 0.28 µM.
Same read-out and setting: in the case of `Cc1nc(-c2ccn3nc(-c4ccccc4)nc3c2)nc2ccccc12` it was 0.884 µM.
With `Cc1ncc(C)n2nc(-c3ccc4[nH]c(-c5ccccn5)nc4c3)nc12`, the half-inhibitory concentration (IC50) in data set [3] and in data set [4] was more than 10 µM each time. Besides, the microsomal CLint in data set [2] is 11.1 µL/min/mg.
Regarding `Cc1ncc(C)n2nc(-c3ccc4nc(-c5ccccc5C#N)[nH]c4c3)nc12`, the IC50 in data set [1] (read-out: IC50) was determined as 0.382 µM.
`Cc1ncc(C)n2nc(-c3ccn4cc(-c5nccs5)nc4n3)nc12`: the results for the IC50 in data set [3], in data set [1] (read-out: IC50) and in data set [4] were more than 10 µM, 0.135 µM and more than 10 µM, respectively.
On to `Cc1cc(C)n2nc(-c3ccn4nc(-c5ccccc5)nc4c3)nc2n1`, for which the half-inhibitory concentration (IC50) in data set [1] (read-out: IC50) is 0.381 µM.
As to `Cc1ncc(C)n2nc(-c3ccc4nc(-c5cccc(Br)c5)[nH]c4c3)nc12`, the IC50 is more than 10 µM in data set [3], 0.146 µM in data set [1] (read-out: IC50) and more than 10 µM in data set [4].
In the case of `Cc1ncc(C)n2nc(-c3ccc4[nH]c(-c5ccccc5)nc4c3)nc12`, the IC50 in data set [3] and in data set [4] was more than 10 µM in each case. Also, the values for the microsomal CLint in data set [5] and in data set [2] were 34.4 µL/min/mg and 27.4 µL/min/mg, respectively.
Take `Cc1nc(-c2ccn3cc(-c4ccccc4)nc3n2)nc2ccccc12`: in data set [1] (read-out: IC50), the IC50 stood at 0.163 µM.
As for `COc1ccccc1-c1nc2ccc(-c3nc4c(C)ncc(C)n4n3)cc2[nH]1`, the IC50 in data set [3] and in data set [4] was more than 10 µM throughout.
On to `COc1ccc(OC)c(-c2cn3ccc(-c4nc5c(C)ncc(C)n5n4)nc3n2)c1`, for which, in data set [1] (read-out: IC50), the concentration for half-maximal inhibition (IC50) was more than 0.28 µM.
On to `Cc1ncc(C)n2nc(-c3ccc4[nH]c(-c5ccccc5F)nc4c3)nc12`, for which the IC50 in data set [3] and in data set [4] was more than 10 µM in each case.
In the case of `Cc1ncc(C)n2nc(-c3ccc4nc(-c5cnc6ccccc6n5)[nH]c4c3)nc12`, the IC50 in data set [1] (read-out: IC50) was more than 1 µM.
Same read-out and setting: in the case of `Cc1ncc(C)n2nc(-c3ccc4nc(-c5cscn5)[nH]c4c3)nc12` it was 0.268 µM.
`Cc1csc(-c2nc3ccc(-c4nc5c(C)ncc(C)n5n4)cc3[nH]2)n1`: the IC50 in data set [3] was more than 10 µM; in data set [1] (read-out: IC50), 0.117 µM; in data set [4], more than 10 µM.
As to `Cc1ccccc1-c1nc2ccc(-c3nc4c(C)ncc(C)n4n3)cc2[nH]1`, in data set [1] (read-out: IC50), the IC50 was found to be 0.242 µM.
On the same count and under the same terms, in the case of `COc1ccnc(-c2nc3ccc(-c4nc5c(C)ncc(C)n5n4)cc3[nH]2)c1` it was more than 0.28 µM.
With `Cc1cc(C)n2nc(CCc3nc(-c4ccccc4)cn3C)nc2n1`, in data set [6], the CLH is 13 µL/min/mg. This compound also had an IC50 in data set [7] of 0.067 µM.
As to `Cc1cc(C)n2nc(-c3ccn4cc(-c5nccs5)nc4n3)nc2n1`, the IC50 in data set [1] (read-out: IC50) was found to be 0.458 µM.
Consider `Cc1cc(C)n2nc(-c3ccn4cc(-c5ccccc5)nc4n3)nc2n1`, for which the IC50 in data set [3] and in data set [4] was more than 10 µM in each case.
For `Cc1ncc(C)n2nc(-c3ccc4nc(-c5ccccc5OC(F)(F)F)[nH]c4c3)nc12`, in data set [1] (read-out: IC50), the IC50 is 0.28 µM.
The same measure, in the same setting: in the case of `Cc1cc(C)n2nc(-c3ccc4cc(-c5ccccc5)nn4c3)nc2n1` it was 0.77 µM.
Same read-out and setting: in the case of `Cc1ncc(C)n2nc(-c3ccn4nc(-c5ccccc5)nc4c3)nc12` it was 0.268 µM.
For `COc1ccccc1-c1cn2ccc(-c3nc4c(C)ncc(C)n4n3)nc2n1`, the IC50 is more than 10 µM in data set [3], 0.052 µM in data set [1] (read-out: IC50) and more than 10 µM in data set [4]. Also, in data set [2], the microsomal CLint came out at 9.1 µL/min/mg.
With `Cc1ncc(C)n2nc(-c3ccc4nc(Cc5ccccc5)[nH]c4c3)nc12`, the IC50 in data set [1] (read-out: IC50) is more than 1 µM.
With `Cc1ncc(C)n2nc(-c3ccc4nc(-c5ncccc5F)[nH]c4c3)nc12`, the IC50 is more than 10 µM in data set [3], 0.069 µM in data set [1] (read-out: IC50) and more than 10 µM in data set [4]. Moreover, the microsomal CLint in data set [2] was 1.8 µL/min/mg.
For `Cc1ncc(C)n2nc(-c3ccn4cc(-c5ccc(Br)cc5)nc4n3)nc12`, in data set [1] (read-out: IC50), the IC50 was more than 1 µM. The microsomal CLint in data set [2] worked out at 15 µL/min/mg.
On to `Cc1cc(C)n2nc(-c3ccc4nc(-c5ccccc5)n(C)c4c3)nc2n1`, for which the IC50 result in data set [1] (sf9) was “Not Active”.
In the case of `Cc1cc(C)n2c(Br)c(CSc3nc4ccccc4[nH]3)nc2n1`, the CLH in data set [6] was found to be 3.6 µL/min/mg. In data set [7], this compound had an IC50 of 0.21 µM.
Regarding `Cc1ncc(C)n2nc(-c3ccn4cc(-c5ccccc5Br)nc4n3)nc12`, the IC50 is more than 10 µM in data set [3], 0.145 µM in data set [1] (read-out: IC50) and more than 10 µM in data set [4]. Also, the microsomal CLint in data set [2] amounted to 1.8 µL/min/mg.
In the case of `Cc1ncc(C)n2nc(-c3ccc4nc(-c5nccs5)[nH]c4c3)nc12`, the IC50 in data set [3] and in data set [4] was more than 10 µM throughout.
Turning to `Cc1ncc(C)n2nc(-c3ccc4nc(-c5cccs5)[nH]c4c3)nc12`, the half-maximal inhibitory concentration (IC50) in data set [3] is more than 10 µM; in data set [1] (read-out: IC50) it was 0.028 µM; in data set [4], more than 10 µM.
Regarding `COc1cccnc1-c1nc2ccc(-c3nc4c(C)ncc(C)n4n3)cc2[nH]1`, the IC50 in data set [3] is more than 10 µM; in data set [1] (read-out: IC50), 0.04 µM; in data set [4], more than 10 µM. Besides, the microsomal CLint in data set [5] turned out to be 0.7 µL/min/mg; in data set [2], 5.4 µL/min/mg.
On to `Cc1ncc(C)n2nc(-c3ccc4cc(-c5ccccc5)nn4c3)nc12`, for which the IC50 in data set [1] (read-out: IC50) was 0.581 µM.
Still for that read-out and setting: in the case of `Cc1ncc(C)n2nc(-c3ccc4[nH]c(-c5cocn5)nc4c3)nc12` it was more than 0.3 µM.

The values are drawn from ChEMBL document CHEMBL4152287, “Synthesis and characterization of novel classes of PDE10A inhibitors - 1H-1,3-benzodiazoles and imidazo[1,2-a]pyrimidines” (Eur J Med Chem, 2018).
